Data taken from ChEMBL document CHEMBL4364290, “Light-controlled inhibition of BRAFV600E kinase” (Eur J Med Chem, 2019).
Activity calls are given as the source filed them. No cut-off for these calls is given here.

Columns and labels:
[1] = target: T1, Serine/threonine-protein kinase B-raf (Homo sapiens, UniProt P15056, V600E); test: Inhibition of human recombinant N-terminal GST/His6-tagged BRAF V600E mutant (Q417 to H766 residues) expressed in Sf9 insect cells using MEK1 as substrate measured after 1 hr using light irradiated compound at 365 nm for 45 mins by Western blot analysis
T1 sequence (P15056 2-766 V600E limits assumed): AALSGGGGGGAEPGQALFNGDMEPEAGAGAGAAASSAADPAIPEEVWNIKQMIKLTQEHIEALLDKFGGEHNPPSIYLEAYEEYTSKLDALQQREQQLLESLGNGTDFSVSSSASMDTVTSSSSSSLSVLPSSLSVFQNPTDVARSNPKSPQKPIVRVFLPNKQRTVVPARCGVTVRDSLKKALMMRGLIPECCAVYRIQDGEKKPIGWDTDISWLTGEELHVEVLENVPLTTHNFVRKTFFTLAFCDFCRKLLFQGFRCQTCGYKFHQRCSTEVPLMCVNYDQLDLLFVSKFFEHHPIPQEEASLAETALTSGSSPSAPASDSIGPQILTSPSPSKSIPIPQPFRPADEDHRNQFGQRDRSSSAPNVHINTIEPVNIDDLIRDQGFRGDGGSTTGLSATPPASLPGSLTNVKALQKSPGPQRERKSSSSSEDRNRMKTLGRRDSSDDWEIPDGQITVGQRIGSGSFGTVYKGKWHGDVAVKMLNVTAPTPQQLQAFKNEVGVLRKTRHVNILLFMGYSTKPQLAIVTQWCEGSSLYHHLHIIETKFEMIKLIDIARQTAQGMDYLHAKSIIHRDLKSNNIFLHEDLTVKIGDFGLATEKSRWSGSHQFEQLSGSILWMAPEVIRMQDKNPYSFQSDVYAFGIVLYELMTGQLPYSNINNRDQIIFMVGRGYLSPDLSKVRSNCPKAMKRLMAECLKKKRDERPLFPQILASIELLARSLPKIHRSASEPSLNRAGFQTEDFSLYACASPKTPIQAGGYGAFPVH

[2] = Half life of the compound in pH 7.5 tris HCl buffer/acetonitrile at 2 mg/ml measured at room temperature under 365 nm light irradiation using trans-isomer form of compound by 1H-19F NMR spectroscopic analysis
Outline: (§1)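 Cis isomer generated by 365 nm irradiation to PSS; half-life of thermal cis-to-trans relaxation followed at room temperature in DMSO, in BRAF assay buffer, or in 1:1 BRAF assay buffer/acetonitrile where solubility required.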

[3] = Half life of the compound in DMSO-d6 at 2 mg/ml measured at room temperature under 365 nm light irradiation using trans-isomer form of compound by 1H-19F NMR spectroscopic analysis; outline: as §1
[4] = Drug re-isomerization in DMSO-d6 assessed as cis isomer level at PSS at 2 mg/ml measured after 20 hrs under dark condition at room temperature using irradiated compound by 1H-NMR spectroscopic analysis
A-375 [5] = test: Cytotoxicity against human A375 cells harboring BRAF V600E mutant assessed as reduction in cell viability at 10 uM incubated for 24 hrs by MTS assay; assay type: functional, cell-based
Outline: (§2)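 A375 melanoma cells (BRAF V600E) exposed 24 h to 10 µM compound, thermally adapted or 365 nm-irradiated, versus DMSO control; viability by MTS assay.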

[6] = Drug isomerization in DMSO-d6 irradiated at 365 nm assessed as rate of thermal relaxation measured as cis isomer level at PSS at 2 mg/ml measured after 18 hrs storage in dark at room temperature by 1H-NMR spectroscopic analysis
[7] = target: T1, Serine/threonine-protein kinase B-raf; test: Inhibition of human recombinant BRAF V600E mutant using MEK1 as substrate measured after 1 hr by Western blot analysis
[8] = tested on: Serine/threonine-protein kinase B-raf (Homo sapiens), P15056 [V600E]; test: Inhibition of BRAF V600E mutant in human SK-MEL-28 cells using peptide substrate by STK-Pamchip array-based method; assay type: cell-based
Sequence of Serine/threonine-protein kinase B-raf (Homo sapiens), P15056 [V600E] (P15056 whole entry V600E, the tested form may be a part): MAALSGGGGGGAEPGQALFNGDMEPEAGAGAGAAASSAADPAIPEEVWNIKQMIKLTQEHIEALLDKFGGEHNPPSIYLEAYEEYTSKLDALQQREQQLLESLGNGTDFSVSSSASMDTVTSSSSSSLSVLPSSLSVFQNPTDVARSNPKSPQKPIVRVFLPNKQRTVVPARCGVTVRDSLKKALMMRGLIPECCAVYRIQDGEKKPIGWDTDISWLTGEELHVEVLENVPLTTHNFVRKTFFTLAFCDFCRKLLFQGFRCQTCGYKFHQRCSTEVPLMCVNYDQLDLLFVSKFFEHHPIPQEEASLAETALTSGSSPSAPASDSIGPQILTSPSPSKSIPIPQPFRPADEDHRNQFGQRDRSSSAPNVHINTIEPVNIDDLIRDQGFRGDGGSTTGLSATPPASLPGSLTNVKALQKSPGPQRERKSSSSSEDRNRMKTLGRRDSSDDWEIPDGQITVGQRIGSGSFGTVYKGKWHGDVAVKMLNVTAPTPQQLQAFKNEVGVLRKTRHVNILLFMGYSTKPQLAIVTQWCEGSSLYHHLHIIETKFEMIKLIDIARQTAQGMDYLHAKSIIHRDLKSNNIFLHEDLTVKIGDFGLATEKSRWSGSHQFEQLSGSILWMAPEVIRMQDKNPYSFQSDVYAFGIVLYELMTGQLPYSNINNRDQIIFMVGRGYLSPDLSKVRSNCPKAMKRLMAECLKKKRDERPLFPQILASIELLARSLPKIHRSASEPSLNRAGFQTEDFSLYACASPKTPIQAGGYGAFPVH
Outline: (§3)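 SK-Mel-28 cell lysates treated with DMSO control or inhibitor, either dark (thermally adapted) or irradiated with 365 nm light; kinase activity profiled on PamGene STK peptide chips.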

[9] = target: T1, Serine/threonine-protein kinase B-raf; test: Inhibition of human recombinant N-terminal GST/His6-tagged BRAF V600E mutant (Q417 to H766 residues) expressed in Sf9 insect cells using MEK1 as substrate measured after 1 hr using preheated compound at 60 degC for 30 mins by Western blot analysis
[10] = Absorption property of the compound in pH 7.5 tris HCl buffer assessed as maximum absorption wavelength; assay type: physicochemical
Outline: (§4)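 λmax of the trans isomer recorded in DMSO and in BRAF assay buffer.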

[11] = Drug isomerization in DMSO-d6 assessed as cis isomer level at PSS at 2 mg/ml irradiated at 365 nm light measured immediately by 1H-NMR spectroscopic analysis
[12] = Drug isomerization in DMSO-d6 irradiated at 365 nm assessed as cis isomer level at PSS at 2 mg/ml measured after 30 mins under room temperature by 1H and 19F-NMR spectroscopic analysis
[13] = Drug isomerization in DMSO-d6 irradiated at 365 nm assessed as cis isomer level at PSS at 2 mg/ml measured after 90 mins under room temperature by 1H and 19F-NMR spectroscopic analysis
[14] = Drug isomerization in DMSO-d6 irradiated at 365 nm assessed as cis isomer level at PSS at 2 mg/ml measured after 60 mins under room temperature by 1H and 19F-NMR spectroscopic analysis
[15] = Absorption property of the compound in DMSO assessed as maximum absorption wavelength; assay type: physicochemical; outline: as §4
[16] = Stability of the compound in DMSO-D6 at 2 mg/ml by 1H-19F NMR analysis; assay type: physicochemical; conditions: read-out: Stability
[17] = Drug isomerization in DMSO-d6 irradiated at 365 nm assessed as cis isomer level at PSS at 2 mg/ml measured after 70 mins under room temperature by 1H and 19F-NMR spectroscopic analysis
[18] = Drug isomerization in DMSO-d6 irradiated at 365 nm assessed as cis isomer level at PSS at 2 mg/ml measured after 40 mins under room temperature by 1H and 19F-NMR spectroscopic analysis
[19] = Stability of thermally adapted compound in bovine plasma at 10 uM after 1 hr at 37 degC by LCMS analysis; assay type: ADME, cell-free, Bos taurus; conditions: cattle
[20] = tested on: Serine/threonine-protein kinase B-raf (Homo sapiens), P15056 [V600E]; test: Reversible inhibition of human recombinant N-terminal GST/His6-tagged BRAF V600E mutant (Q417 to H766 residues) expressed in Sf9 insect cells using MEK1 as substrate at 1 uM pre-irradiated with 365 nm light for 45 mins followed by thermal activation at 60 degC for 30 mins and subsequent light irradiation at 365 nm for 45 mins by Western blot analysis
[21] = tested on: Serine/threonine-protein kinase B-raf (Homo sapiens), P15056 [V600E]; test: Inhibition of BRAF V600E mutant in human SK-MEL-28 using peptide as substrate using preheated compound at 60 degC for 30 mins measured under dark condition by STK-Pamchip array-based method; assay type: cell-based; outline: as §3
[22] = Drug isomerization in bovine plasma at 10 uM measured after 20 hrs at 37 degC by LCMS analysis; assay type: ADME, cell-free, Bos taurus; conditions: cattle
[23] = Drug isomerization in bovine plasma assessed as cis-isomer formation at 10 uM irradiated with 365 nm light by LCMS analysis; assay type: ADME, cell-free, Bos taurus; conditions: cattle
[24] = Stability in bovine plasma irradiated with white light at 10 uM by LCMS analysis; assay type: ADME, cell-free, Bos taurus; conditions: cattle
A-375 [25] = test: Dark toxicity against human A375 cells harboring BRAF V600E mutant assessed as reduction in cell viability at 10 uM incubated for 24 hrs using preheated compound at 60 degC for 60 mins by MTS assay; assay type: cell-based; conditions: a-375, 24 h, in the assay text read “30 mins” for “60 mins”; outline: as §2
[26] = Drug isomerization in DMSO-d6 irradiated at 365 nm assessed as cis isomer level at PSS at 2 mg/ml measured after 45 mins under room temperature by 1H and 19F-NMR spectroscopic analysis

Structure (SMILES): COc1n[nH]c2ncc(NC(=O)c3c(F)ccc(/N=N\c4ccc(C)cc4)c3F)cc12
- IC50 [1]: 9 nM
- T1/2 [2]: > 24 h
- T1/2 [3]: > 20 h
- Drug metabolism [4]: 73%

Structure (SMILES): CCCS(=O)(=O)Nc1ccc(F)c(C(=O)c2c[nH]c3ncc(-c4ccc(Cl)cc4)cc23)c1F
- Activity (A-375 [5]): Active

Structure (SMILES): COc1ccccc1/N=N\c1ccc(F)c(C(=O)Nc2cnc3[nH]nc(OC)c3c2)c1F
- IC50 [1]: 360 nM
- T1/2 [2]: > 24 h
- Drug metabolism [6]: 79%
- T1/2 [3]: > 24 h

Structure (SMILES): COc1n[nH]c2ncc(NC(=O)c3c(F)ccc(NS(=O)(=O)c4ccccc4)c3F)cc12
- IC50 [7]: 22 nM
- Activity (A-375 [5]): Active
- inhibition [8]: Active

Structure (SMILES): COc1ccc(/N=N/c2ccc(F)c(C(=O)Nc3cnc4[nH]nc(OC)c4c3)c2F)cc1
- IC50 [9]: 92 nM
- Activity [10]: 341 nm
- Drug metabolism [11]: 96%
- Drug metabolism [12]: 60%
- Drug metabolism [13]: 92%
- Drug metabolism [14]: 83%
- Activity [15]: 357 nm
- remaining at 2 mg/ml [16]: > 95%

Structure (SMILES): COc1ccc(/N=N\c2ccc(F)c(C(=O)Nc3cnc4[nH]nc(OC)c4c3)c2F)cc1
- IC50 [1]: 470 nM
- T1/2 [2]: > 24 h
- T1/2 [3]: > 10 h
- Drug metabolism [4]: 79%

Structure (SMILES): COc1n[nH]c2ncc(NC(=O)c3c(F)ccc(/N=N/c4ccccc4F)c3F)cc12
- IC50 [9]: 320 nM
- Activity [10]: 331 nm
- Drug metabolism [11]: 71%
- Drug metabolism [17]: 71%
- Drug metabolism [18]: 68%
- Activity [15]: 336 nm
- remaining at 2 mg/ml [16]: > 95%

Structure (SMILES): COc1n[nH]c2ncc(NC(=O)c3c(F)ccc(/N=N/c4ccccc4)c3F)cc12
- IC50 [9]: 1680 nM
- Activity [10]: 328 nm
- Drug metabolism [11]: 37%
- Stability [19]: Unstable
- inhibition [20]: Active
- inhibition [21]: Active
- Drug metabolism [22]: Metabolite_Detected
- Drug metabolism [13]: 55%
- Stability [23]: Unstable
- Stability [24]: Unstable
- Activity (A-375 [25]): Non-Toxic
- Drug metabolism [26]: 46%
- Activity [15]: 332 nm
- remaining at 2 mg/ml [16]: > 95%

Structure (SMILES): COc1ccccc1/N=N/c1ccc(F)c(C(=O)Nc2cnc3[nH]nc(OC)c3c2)c1F
- IC50 [9]: 300 nM
- Activity [10]: 327 nm
- Drug metabolism [11]: 88%
- Drug metabolism [13]: 88%
- Drug metabolism [14]: 88%
- Activity [15]: 334 nm
- remaining at 2 mg/ml [16]: > 95%
